We go through nine compounds from ChEMBL document CHEMBL1133803, “Design and synthesis of irreversible depsipeptidyl human rhinovirus 3C protease inhibitors” (Bioorg Med Chem Lett, 2001).

Data set [1] has as its system HeLa. The data set can be described thus: Anti viral activity against human rhinovirus (HRV) in H1HeLa cells. In kind it is functional, cell-based.
Data set [2] in a line: Metabolism after 30 min of incubation with human liver microsomes in the absence of cofactor […] (2.0 mM) at a concentration of 25 uM. Type of data set: ADME. The following applies: read-out: Metabolism. The gist of the method: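 Compound incubated for 30 min with human liver microsomes (1.0 mg/mL), with or without NADPH. An aliquot was precipitated with acetonitrile, then analysed by reverse-phase HPLC at rt using a gradient of CH3CN/CH3OH/0.01% TFA (pH 3.5 adjusted with NEt3), from 5:20:75 to 60:20:20 over 20 min, held 10 min, 1.0 mL/min. Result expressed as % metabolism.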
(In general: Microsomes from liver hold many membrane-bound enzymes, among them those of drug oxidation.)

Another data set relates to Human rhinovirus sp. Kind of data set: Enzyme inhibition against Human Rhinovirus 3C protease was determined. In kind it is functional.
The nature of data set [3]: Metabolism after 30 min of incubation with human liver microsomes in the presence of cofactor […] (2.0 mM) at a concentration of 25 uM. The following applies: read-out: Metabolism. Type of data set: ADME.
The test system of data set [4] is HeLa. Kind of data set: Cytotoxicity against uninfected H1HeLa cells. Type of data set: functional. The note with it: Homo sapiens.

Consider `CCOC(=O)/C=C/[C@H](C[C@@H]1CCNC1=O)NC(=O)[C@H](Cc1ccc(F)cc1)OC(=O)[C@@H](NC(=O)c1cc(C)on1)C(C)C`, for which, in the data set with HeLa [1], the EC50 – broadly, the concentration at which the effect is half-maximal – amounted to 7 nM. Moreover, the metabolised at 0.5 h, 25 µM came out at 44% in data set [2] and 67% in data set [3]. Further, in the data set on Human rhinovirus sp., the “K obs / 1” value was found to be 270000 M⁻¹ s⁻¹. Further, in the data set on HeLa [4], the CC50 (as a rule, the concentration that lowers cell viability or growth by half) is above 100000 nM.

Turning to `CCOC(=O)/C=C/[C@H](C[C@@H]1CCNC1=O)NC(=O)[C@H](Cc1ccc(F)cc1)NC(=O)[C@@H](NC(=O)c1cc(C)on1)C(C)C`, the EC50 in the data set on HeLa [1] turned out to be 10 nM. Also, the metabolised at 0.5 h, 25 µM in data set [2] came to 7%; in data set [3], 22%. Besides, the “K obs / 1” value with Human rhinovirus sp. is 1500000 M⁻¹ s⁻¹. This compound also yielded a cytotoxic concentration (CC50) in the data set with HeLa [4] above 100000 nM.

For the compound `CCOC(=O)/C=C/[C@H](CCC(N)=O)NC(=O)[C@@H](CC(=O)[C@@H](NC(=O)c1cc(C)on1)C(C)C)Cc1ccc(F)cc1`, a half-maximal response with HeLa [1] (EC50) required 100 nM. Also, the “K obs / 1” value in the data set on Human rhinovirus sp. was determined as 240000 M⁻¹ s⁻¹. This compound registered a CC50 with HeLa [4] above 100000 nM.

Turning to `CCOC(=O)/C=C/[C@H](CCC(N)=O)NC(=O)[C@@H](CC(=O)[C@@H](NC(=O)SC1CCCC1)C(C)C)Cc1ccc(F)cc1`, the response with HeLa [1] was half-maximal at 20 nM (EC50). Moreover, the “K obs / 1” value in the data set with Human rhinovirus sp. is 293000 M⁻¹ s⁻¹. In the data set on HeLa [4], the CC50 is above 100000 nM.

`CCOC(=O)/C=C/[C@H](CCC(N)=O)NC(=O)[C@H](Cc1ccc(F)cc1)OC(=O)[C@@H](NC(=O)c1cc(C)on1)C(C)C`: the EC50 in the data set with HeLa [1] is 100 nM. Further, in the data set with Human rhinovirus sp., the “K obs / 1” value was determined as 68400 M⁻¹ s⁻¹. In addition, the CC50 in the data set with HeLa [4] is above 10000 nM.

In the data set with HeLa [1], `CCOC(=O)/C=C/[C@H](CCC(N)=O)NC(=O)[C@H](Cc1ccc(F)cc1)NC(=O)[C@@H](NC(=O)c1cc(C)on1)C(C)C` came in with an EC50 of 420 nM. For the same compound, the “K obs / 1” value in the data set with Human rhinovirus sp. is 248000 M⁻¹ s⁻¹. The CC50 in the data set on HeLa [4] is above 100000 nM.

With `CCOC(=O)/C=C/[C@H](CCC(N)=O)NC(=O)[C@H](Cc1ccc(F)cc1)OC(=O)[C@@H](NC(=O)SC1CCCC1)C(C)C`, the EC50 in the data set on HeLa [1] stood at 1000 nM. Besides, the “K obs / 1” value with Human rhinovirus sp. turned out to be 99800 M⁻¹ s⁻¹. This compound yielded a CC50 in the data set with HeLa [4] above 10000 nM.

In turn, `CCOC(=O)/C=C/[C@H](C[C@@H]1CCNC1=O)NC(=O)[C@@H](CC(=O)[C@@H](NC(=O)c1cc(C)on1)C(C)C)Cc1ccc(F)cc1` [RUPINTRIVIR] gave an EC50 in the data set on HeLa [1] of 5 nM. Also, the metabolised at 0.5 h, 25 µM came to 27% in data set [2] and 50% in data set [3]. The “K obs / 1” value in the data set on Human rhinovirus sp. worked out at 1090000 M⁻¹ s⁻¹. In addition, the CC50 in the data set with HeLa [4] is above 100000 nM.

`CCOC(=O)/C=C/[C@H](CCC(N)=O)NC(=O)[C@H](Cc1ccc(F)cc1)NC(=O)[C@@H](NC(=O)SC1CCCC1)C(C)C` had a 50% effective concentration (EC50) in the data set with HeLa [1] of 190 nM. Moreover, in the data set with Human rhinovirus sp., the “K obs / 1” value is 59900 M⁻¹ s⁻¹. Besides, the half-maximal cytotoxic concentration (CC50) in the data set on HeLa [4] was above 100000 nM.
